Measurements from PubChem BioAssay AID809 (SRMLSC, 2007).
Active and inactive are the calls of the source.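 Rule for the calls: active = EC50 for reversing nicotinamide-shortened yeast lifespan at or below a set limit; inactive = EC50 above that limit.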

tested on: S. cerevisiae DeaD BB579, nicotinamide rescue growth, OD615 48 h; assay: rescue of nicotinamide-suppressed growth of yeast BB579, dose response, yeast lifespan extension project, S. cerevisiae (AID 809)
How it was run: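 System – S. cerevisiae DeaD strain BB579 · Buffer or medium – CSMM-D glucose restrictive medium · Times – culture pre-incubation 4 h, then compound exposure 48 h, both 30 °C · Signal – OD615 absorbance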

Row | SMILES | EC50
1 | CN(C)C=C1C(=O)N(C2CCCCC2)C(=O)N(C2CCCCC2)C1=O | 6.96 µM
2 | O=C(O)c1ccc(O)c(N2C(=O)Nc3ccccc3N2O)c1 | > 10 µM (inactive)
3 | O=C(N/N=C/c1ccccc1)c1c(O)c2ccccc2[nH]c1=O | 0.58 µM
4 | CC(C)c1ccc2occ(-c3nn[nH]n3)c(=O)c2c1 | 6.44 µM
5 | c1ccc(-c2c(-c3ccccc3)n(Cc3ccco3)c3ncnc(NCCCn4ccnc4)c23)cc1 | 1.98 µM
6 | COc1cc(C(C[N+](=O)[O-])c2c(-c3ccccc3)cc3ccccn23)cc(OC)c1OC (configuration not stated) | > 10 µM (inactive)
7 | CC(=O)N1CCN(CCN=CC2=C(O)CC(c3cccs3)CC2=O)CC1 (configuration not stated) | > 10 µM (inactive)
8 | Cc1[nH]nc2nc3c(c(OC(=O)c4ccccc4)c12)c(=O)n(C)c(=O)n3C | 1.75 µM
9 | C=C(C(=O)c1ccccc1)C(C)CC(=O)c1ccccc1 (configuration not stated) | 6.42 µM
10 | CN1CCC2(CC1)C(C#N)=C(N)NC(S)=C2C#N | > 10 µM (inactive)
11 | Nc1cccc2c1C(=O)N(C(=O)c1ccc(Cl)c(S(=O)(=O)N3CCCCCC3)c1)C2=O | 7.66 µM
12 | Cc1cc(C)nc(SCc2cc(=O)c(OC(=O)c3ccc(Br)o3)co2)n1 | 3.26 µM
13 | COc1ccccc1-c1c(C)oc2cc(OC(=O)c3ccco3)ccc2c1=O | > 10 µM (inactive)
14 | O=C(Oc1ccc2c(c1)OCO2)C12CC3CC(CC(C3)C1)C2 | > 10 µM (inactive)
15 | Cc1ccc(N2NC(=O)/C(=C\c3cc4c(cc3[N+](=O)[O-])OCO4)C2=O)cc1C | > 10 µM (inactive)
16 | Cc1ccc(CNc2nc3ccccc3s2)s1 | > 10 µM (inactive)
17 | Nn1c(-c2ccccn2)nnc1-c1ccccn1 | > 10 µM (inactive)
18 | CN1C(=O)C(C(=O)Nc2ccccc2F)c2ccccc21 (configuration not stated) | 9.71 µM
19 | CN(C)/C=C(/C(=O)c1ccc(Cl)cc1Cl)S(=O)(=O)c1ccccc1 | 5.3 µM
20 | CC[n+]1c(/C=C2\C=C(C)CC(C)(C)C2)sc2ccccc21 | > 10 µM (inactive)
21 | O=C(Nc1scc(-c2cccs2)c1C(=O)O)c1cccs1 | 6.7 µM
22 | Cc1ccc(S(=O)(=O)N[C@@H](Cc2ccccc2)C(=O)CCl)cc1 | 5.97 µM
23 | Cn1c(SCC(=O)N2CCCc3ccccc32)nnc1-c1c[nH]c2ccccc12 | > 10 µM (inactive)
24 | C=C(C)CN(CC)C(=O)COc1ccc(S(=O)(=O)Nc2ccc(OC)cc2)cc1 | > 10 µM (inactive)
25 | O=C1NCC2=C1C(c1ccc(Br)cc1)Nc1ccccc1N2 (configuration not stated) | 6.26 µM
26 | CCCCC(=O)Nc1ccc(C(=O)NNC(=S)NC(=O)c2cccs2)cc1 | 8.39 µM

Row | SMILES | EC50
27 | COC(=O)C1=C(N)OC2=C(C(=O)CC(C)(C)C2)C1c1cccs1 (configuration not stated) | 8.93 µM
28 | CCOC(=O)C1Cc2cc3c(cc2C1=O)CC(C(=O)OCC)C3=O (configuration not stated) | 5.89 µM
29 | COc1ccc2c3c(cccc13)C(=O)N(O)C2=O | 2.08 µM
30 | C/C(=N\NC(=O)c1ccccc1O)C1C(=O)c2ccccc2C1=O | < 0.078 µM
31 | O=c1c2ccccc2nc(-c2ccc(Cl)c(Cl)c2)n1O | > 10 µM (inactive)
32 | COC(=O)c1cc(OC)c(OC)cc1NC(=S)Nc1cccc(C(C)=O)c1 | > 10 µM (inactive)
33 | O=C(NCc1ccc(Cl)cc1)c1ccccc1CCc1ccccc1 | 7.94 µM
34 | O=C(Nc1cccnc1)c1c(O)c2cccc3c2n(c1=O)CC3 | 4.44 µM
35 | O=C1Nc2cc(Cl)c(Cl)cc2N(O)N1c1cc(Cl)cc(Cl)c1 | > 10 µM (inactive)
36 | O=C(Cn1nc(Cl)nc1Cl)c1cc2ccccc2oc1=O | > 10 µM (inactive)
37 | Cc1ncc(C23CC4CC(CC(C4)C2)C3)[nH]1 | > 10 µM (inactive)
38 | O=S1(=O)C=C(Sc2nnc(-c3ccccc3)o2)c2ccccc21 | 9.27 µM
39 | CCOc1ccc2nc(NCCNC(=O)Nc3ccccc3)c(C#N)cc2c1 | > 10 µM (inactive)
40 | CC(C)(C)C(=O)/C(=C/c1cccc([N+](=O)[O-])c1)n1cncn1 | 3.73 µM
41 | CCCn1c(C)cc(C(=O)COc2ncnc3sccc23)c1C | 5.05 µM
42 | O=C1C(Cl)=C(Nc2ccccc2O)C(=O)N1CCc1ccccc1 | > 10 µM (inactive)
43 | Cc1ccc(C(=O)OC2=CC(=O)CC(C)(C)C2)cc1 | 2.94 µM
44 | Cc1cc(C)nc(SCc2cc(=O)c(OC(=O)c3ccco3)co2)n1 | > 10 µM (inactive)
45 | COc1ccccc1CN(Cc1nc2ccccc2c(=O)[nH]1)C(=O)Nc1cccc(C)c1 | > 10 µM (inactive)
46 | Cc1ccc(-c2ccc(/C=C3\C(=O)ON=C3c3ccccc3)o2)c([N+](=O)[O-])c1 | 6.93 µM
47 | O=C(c1ccc(F)cc1)C(CN1CCOCC1)c1ccccc1 (configuration not stated) | 1.12 µM
48 | CN=C(SCc1cc2c(cc1Cl)OCO2)c1c(O)n(C)c(=O)n(C)c1=O | 6.46 µM
49 | COc1cccc(C(=O)Oc2cc(N)n(S(=O)(=O)c3ccc(C)cc3)n2)c1OC | 9.26 µM
50 | CCC(=NCCc1c(C)[nH]c2ccc(C)cc12)C1=C(O)CC(c2ccccc2)CC1=O (configuration not stated) | 5.08 µM
51 | COc1ccc(-c2cc(C(F)(F)F)nc(S(C)(=O)=O)n2)cc1OC | 8.76 µM
52 | CC1CCCN(c2nc3ccccc3nc2C(C#N)C(=O)OC2CCCCC2)C1 (configuration not stated) | > 10 µM (inactive)

Row | SMILES | EC50
53 | CC(C)n1c(-c2ccccc2F)n[nH]c1=S | > 10 µM (inactive)
54 | O=C(Oc1cc(=O)n2ccccc2n1)c1ccccc1 | 7.19 µM
55 | COCCCN(C(=S)Nc1cc(Cl)cc(Cl)c1)C(C)c1ccncc1 (configuration not stated) | > 10 µM (inactive)
56 | CCOC(=O)C1=C(C)Nc2nc(=S)[nH]n2C1c1ccc(Cl)cc1 (configuration not stated) | 5.46 µM
57 | CC(=O)Oc1c(C(=O)c2nnc(C)o2)c(=O)n(C)c2ccccc12 | > 10 µM (inactive)
58 | CCn1c(/N=C/c2ccccc2NS(=O)(=O)c2ccc(C)cc2)nc2ccccc21 | 3.3 µM
59 | COC(=O)C1=C(C(=O)OC)C(c2cc(Br)ccc2O)c2sc(=O)[nH]c2S1 (configuration not stated) | 4.75 µM
60 | CCCCCC(=O)N1CCN(CCN=CC2=C(O)CC(c3ccc(OC)c(OC)c3)CC2=O)CC1 (configuration not stated) | > 10 µM (inactive)
61 | CN1C(=O)NC(c2ccc(O)cc2)C(C(=O)c2cccs2)C1(O)C(F)(F)F (configuration not stated) | > 10 µM (inactive)
62 | O=[N+]([O-])c1c(C(Cl)Cl)nn(-c2ccccc2)c1N1CCCC1 | 7.47 µM
63 | CC1CCCCC1NC(=O)/C(C#N)=C/c1ccccc1F (configuration not stated) | 7.11 µM
64 | O=C1NC(=O)N(CCC2=CCCCC2)C(=O)/C1=C\c1cccs1 | 7.01 µM
65 | O=C(/C=C/c1ccccc1)C1C(=O)c2ccccc2C1=O | > 10 µM (inactive)
66 | O=c1[nH]c2ccccc2nc1Cc1ccccc1 | > 10 µM (inactive)
67 | O=C(c1c[nH]c(C(=O)C(Cl)(Cl)Cl)c1)c1ccccc1Cl | 8.53 µM
68 | CCOC(=O)C1C(=O)C(C(C)=O)C(=O)CC1CC(C)SCC (configuration not stated) | 2.06 µM
69 | Cc1ccc(S(=O)(=O)Nc2ccccc2/C=N/c2nc3ccccc3n2C(C)C)cc1 | > 10 µM (inactive)
70 | C=CCn1c(C)cc(C(=O)COc2ncnc3sccc23)c1C | 9.94 µM
71 | Cc1ccc(C)c(N2CCN(S(=O)(=O)c3c(C)noc3/C=C/N(C)C)CC2)c1 | > 10 µM (inactive)
72 | C/C(=N\NC(=O)c1cccnc1)c1c(O)cc(C)oc1=O | > 10 µM (inactive)
73 | O=C(O)CCCCCN1C(=O)/C(=C\c2ccncc2)SC1=S | > 10 µM (inactive)
74 | Cc1ccc(OCC(=O)c2c(O)c3ccccc3oc2=O)cc1C | 8.97 µM
75 | O=C(Oc1ccc([N+](=O)[O-])cc1)c1ccc2ccccc2n1 | > 10 µM (inactive)
76 | CCSc1nnc(NC(=O)C2(C)Cc3ccccc3C(=O)O2)s1 (configuration not stated) | 6.52 µM
77 | COc1ccc(-c2cc(C(F)(F)F)nc(S(C)(=O)=O)n2)cc1 | 6.1 µM
